Assays:
[1] = target: hERG (KCNH2) (Homo sapiens, UniProt Q12809); assay: Inhibition of human ERG channel expressed in HEK293 cells at 1 uM by voltage patch clamp technique; format: cell-based; settings: HEK293 cells that express hERG
[2] = Inhibition of sodium channel in Wistar rat cerebrocortical synaptosomes assessed as inhibition of veratridine-induced depolarization using rhodamine-6G by spectrofluorometry; format: subcellular, Brain
[3] = Neuroprotective activity in guinea pig papillary muscles assessed as action potential duration at 90% repolarization at 10 uM after 30 mins relative to control; format: functional, Cavia porcellus, Muscle tissue
In short: (§1)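 Intracellular action potentials were evoked by 1 ms pulses at 1.5–3 times the voltage threshold, with all solutions held at 36 °C. APD90 was recorded before and 30 min after compound exposure and expressed against the pre-treatment value.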

[4] = Neuroprotective activity in guinea pig papillary muscles assessed as action potential duration at 90% repolarization at 3 uM after 30 mins relative to control; format: functional, Cavia porcellus, Muscle tissue; in short: as §1
[5] = Neuroprotective activity in guinea pig papillary muscles assessed as action potential duration at 90% repolarization at 30 uM after 30 mins relative to control; format: functional, Cavia porcellus, Muscle tissue; in short: as §1
[6] = system: Rattus norvegicus; assay: Neuroprotective activity in sc dosed Wistar rat transient middle cerebral artery occlusion model administered 30 mins after occlusion; format: functional, organism-based
In short: (§2)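 Female Wistar rats, 8 weeks old, underwent 90 min transient MCAO followed by reperfusion. Drug was given sc 30 min after occlusion at 0.8, 2.5 or 8.2 mg/kg, and controls received an equal volume of saline. At 24 h the brain was cut into 7 slices and TTC-stained. Infarct area per slice was measured by image analysis and summed to infarct volume; n = 5–6, mean ± SEM, Student's t-test.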

[7] = system: Rattus norvegicus; assay: Neuroprotective activity in Wistar rat transient middle cerebral artery occlusion model at 8.2 mg/kg, sc administered 30 mins after occlusion; format: functional; settings: route subcutaneous; in short: as §2
[8] = system: Rattus norvegicus; assay: Neuroprotective activity in Wistar rat transient middle cerebral artery occlusion model at 0.8 mg/kg, sc administered 30 mins after occlusion; format: functional; settings: route subcutaneous; in short: as §2
[9] = Neuroprotective activity in guinea pig papillary muscles assessed as action potential duration at 90% repolarization at 100 uM after 30 mins relative to control; format: functional, Cavia porcellus, Muscle tissue
In short: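 Action potentials were evoked by 1 ms stimuli at 1.5–3 times threshold voltage, with all solutions kept at 36 °C. APD90 was recorded before compound exposure and again 30 min after.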

[10] = system: Rattus norvegicus; assay: Neuroprotective activity in Wistar rat transient middle cerebral artery occlusion model at 2.5 mg/kg, sc administered 30 mins after occlusion; format: functional; settings: route subcutaneous; in short: as §2
[11] = system: Rattus norvegicus; assay: Neuroprotective activity in Wistar rat transient MCAO model assessed as reduction in cerebral infarction size at 8.2 mg/kg, sc (reference value: 379.8 +/- 43.8 mm'3); format: functional; settings: route subcutaneous; in short: as §2

Chain of hERG (KCNH2) (Q12809 whole entry): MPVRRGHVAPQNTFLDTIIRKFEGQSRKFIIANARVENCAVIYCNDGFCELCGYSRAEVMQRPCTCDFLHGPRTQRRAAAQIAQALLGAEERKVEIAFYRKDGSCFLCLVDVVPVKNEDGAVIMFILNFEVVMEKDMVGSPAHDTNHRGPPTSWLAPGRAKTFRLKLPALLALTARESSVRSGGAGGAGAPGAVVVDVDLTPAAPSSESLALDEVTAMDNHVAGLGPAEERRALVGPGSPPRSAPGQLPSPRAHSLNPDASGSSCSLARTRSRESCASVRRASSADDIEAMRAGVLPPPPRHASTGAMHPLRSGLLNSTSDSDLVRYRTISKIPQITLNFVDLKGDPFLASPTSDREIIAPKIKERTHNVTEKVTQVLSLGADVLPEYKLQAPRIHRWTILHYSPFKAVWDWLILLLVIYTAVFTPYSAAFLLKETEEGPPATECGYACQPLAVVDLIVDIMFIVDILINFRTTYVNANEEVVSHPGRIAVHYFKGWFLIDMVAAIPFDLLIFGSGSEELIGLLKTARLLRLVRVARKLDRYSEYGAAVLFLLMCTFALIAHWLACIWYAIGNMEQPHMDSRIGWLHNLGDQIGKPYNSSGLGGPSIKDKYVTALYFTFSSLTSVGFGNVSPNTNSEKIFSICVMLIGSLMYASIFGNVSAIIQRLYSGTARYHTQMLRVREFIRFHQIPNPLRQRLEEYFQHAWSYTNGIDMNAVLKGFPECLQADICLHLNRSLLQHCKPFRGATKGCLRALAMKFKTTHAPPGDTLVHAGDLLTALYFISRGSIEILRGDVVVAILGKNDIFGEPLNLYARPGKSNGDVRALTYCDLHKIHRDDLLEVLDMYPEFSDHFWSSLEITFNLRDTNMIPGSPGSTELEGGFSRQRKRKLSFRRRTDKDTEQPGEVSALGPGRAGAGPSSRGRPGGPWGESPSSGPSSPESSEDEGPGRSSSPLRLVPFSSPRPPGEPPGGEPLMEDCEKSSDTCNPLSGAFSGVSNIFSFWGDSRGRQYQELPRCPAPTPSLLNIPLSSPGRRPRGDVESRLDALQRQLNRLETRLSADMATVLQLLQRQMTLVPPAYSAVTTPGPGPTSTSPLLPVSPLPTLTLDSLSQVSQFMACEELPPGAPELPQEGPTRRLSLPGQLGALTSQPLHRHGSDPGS

c1ccc(CN2C[C@@H](NC3CCCCC3)[C@H](C3CCCCC3)C2)cc1 (racemic)
inhibition at 1 µM [1]: 35%
IC50 [2]: 740 nM

c1ccc(CN[C@@H]2CN(Cc3ccccc3)C[C@H]2c2ccccc2)cc1 (racemic)
inhibition at 1 µM [1]: 57%
IC50 [2]: 640 nM

Cc1cc(OC[C@@H](O)CN2CCN(c3ccc(Cc4ccc(F)cc4)cc3)CC2)c(C)c(C)c1N
inhibition at 1 µM [1]: 78%

Cc1nc(OCCCCCN2CCCCC2)cc(-c2ccc(F)cc2)n1
inhibition at 1 µM [1]: 60%

OC(COc1ccc2c(c1)CCC2)CN1CCC(c2nc3ccccc3[nH]2)CC1 (configuration not stated)
inhibition at 1 µM [1]: 99%

O=C(N[C@@H]1CN(Cc2ccccc2)C[C@H]1c1ccccc1)C1CCCCC1 (racemic)
inhibition at 1 µM [1]: 31%
IC50 [2]: 480 nM

c1ccc(CN2C[C@@H](NC3CCCCC3)[C@H](c3ccccc3)C2)cc1
IC50 [2]: 540 nM

c1ccc(CN[C@@H]2CN(Cc3ccccc3)C[C@H]2C2CCCCC2)cc1 (racemic)
inhibition at 1 µM [1]: 79%
IC50 [2]: 900 nM

C[C@@H](CN1CC[C@@]2(C)c3cccc(O)c3C[C@@H]1C2(C)C)OCc1ccccc1.Cl
Activity [3]: 89.1%
inhibition at 1 µM [1]: 69%
Activity [4]: 96.6%
Activity [5]: 72.9%

O=C(N[C@@H]1CN(Cc2ccccc2)C[C@H]1c1ccccc1)c1ccccc1 (racemic)
inhibition at 1 µM [1]: 45%
IC50 [2]: 1900 nM

c1ccc(CN2C[C@H](NC3CCCCC3)[C@H](c3ccccc3)C2)cc1
inhibition at 1 µM [1]: 28%
IC50 [2]: 560 nM

O=C(N[C@@H]1CN(Cc2ccccc2)C[C@H]1C1CCCCC1)C1CCCCC1 (racemic)
inhibition at 1 µM [1]: 45%
IC50 [2]: 740 nM

c1ccc(CN2C[C@H](NC3CCCCC3)[C@@H](c3ccccc3)C2)cc1
IC50 [2]: 570 nM

c1ccc(CN2C[C@@H](NC3CCCCC3)[C@H](c3ccccc3)C2)cc1 (racemic)
Activity [6]: Dose-dependent effect

c1ccc(CN2C[C@@H](NCC3CCCCC3)[C@H](c3ccccc3)C2)cc1 (racemic)
inhibition at 1 µM [1]: 60%
IC50 [2]: 320 nM

c1ccc(CN2C[C@@H](Nc3ccccc3)[C@H](c3ccccc3)C2)cc1 (racemic)
inhibition at 1 µM [1]: 43%
IC50 [2]: 480 nM

Cl.Cl.c1ccc(CN2C[C@@H](NC3CCCCC3)[C@H](c3ccccc3)C2)cc1 (racemic)
Activity [7]: 56%
Activity [8]: 27%
Activity [9]: 90.8%
Activity [3]: 95.3%
inhibition at 1 µM [1]: 8.4%
Activity [10]: 37%
IC50 [2]: 510 nM
Activity [5]: 92.3%
Activity [11]: 166.7 mm3

c1ccc([C@@H]2CN(C3CCCCC3)C[C@H]2NC2CCCCC2)cc1 (racemic)
IC50 [2]: 3350 nM

c1ccc([C@@H]2CN(CC3CCCCC3)C[C@H]2NC2CCCCC2)cc1 (racemic)
inhibition at 1 µM [1]: 45%
IC50 [2]: 380 nM

c1ccc(CN2C[C@@H](NCC3CCCCC3)[C@H](C3CCCCC3)C2)cc1 (racemic)
inhibition at 1 µM [1]: 60%
IC50 [2]: 560 nM

From ChEMBL document CHEMBL2401676, “Synthesis and biological evaluation of pyrrolidine derivatives as novel and potent sodium channel blockers for the treatment of ischemic stroke” (Bioorg Med Chem Lett, 2013)
